In brackets after ≈: the same amount, converted by molar mass.
How the values were obtained:
[1] = target: T1, Phospho-N-acetylmuramoyl-pentapeptide-transferase (Staphylococcus aureus, UniProt P0C1R8); assay: Inhibition of Staphylococcus aureus MraY expressed in Escherichia coli membrane using Park's nucleotide as substrate pretreated for 30 mins followed by substrate addition measured up to 2 mins by fluorescence assay; type: cell membranes
T1 sequence (P0C1R8 whole entry): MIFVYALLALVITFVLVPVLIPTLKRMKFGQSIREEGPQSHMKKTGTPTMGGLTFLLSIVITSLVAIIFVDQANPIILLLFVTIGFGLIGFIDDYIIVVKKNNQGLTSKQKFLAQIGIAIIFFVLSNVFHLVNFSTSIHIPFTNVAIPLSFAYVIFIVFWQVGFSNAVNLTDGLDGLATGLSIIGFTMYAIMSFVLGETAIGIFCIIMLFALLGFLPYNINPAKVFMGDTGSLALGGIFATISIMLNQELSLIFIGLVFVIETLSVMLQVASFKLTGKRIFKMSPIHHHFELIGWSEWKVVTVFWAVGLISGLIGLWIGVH

[2] = target: T2, Phospho-N-acetylmuramoyl-pentapeptide-transferase (Aquifex aeolicus (strain VF5), UniProt O66465); assay: Inhibition of Aquifex aeolicus MraY expressed in Escherichia coli C41(DE3) using Park's nucleotide as substrate pretreated for 30 mins followed by substrate addition measured up to 2 mins by fluorescence assay
T2 sequence (O66465 whole entry): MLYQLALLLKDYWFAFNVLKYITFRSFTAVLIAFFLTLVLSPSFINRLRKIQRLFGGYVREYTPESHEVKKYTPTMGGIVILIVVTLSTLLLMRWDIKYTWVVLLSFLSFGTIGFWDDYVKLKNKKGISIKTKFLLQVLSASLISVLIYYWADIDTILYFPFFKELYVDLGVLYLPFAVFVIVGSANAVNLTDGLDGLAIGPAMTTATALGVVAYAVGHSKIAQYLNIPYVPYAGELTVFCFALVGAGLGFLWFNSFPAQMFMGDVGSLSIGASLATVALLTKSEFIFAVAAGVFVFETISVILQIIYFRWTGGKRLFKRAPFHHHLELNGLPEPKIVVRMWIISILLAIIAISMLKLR
Method in brief: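 Purified His-MBP-tagged AaMraY was expressed in E. coli C41(DE3), extracted with DDM, purified on cobalt resin, protease-cleaved and gel-filtered in DM. The enzyme (1 μL at 0.1 mg/mL) was preincubated 30 min at room temperature with inhibitor, undecaprenyl phosphate, pH 7.5 Tris, KCl, MgCl2, 0.1% Triton X-100 and 0–5% DMSO. Dansylated Park's nucleotide was then added. Fluorescence (ex 355/em 520 nm) was followed, and the rate was taken from a linear fit over 0–2 min.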

[3] = test system: Staphylococcus aureus; assay: Antimicrobial activity against Staphylococcus aureus subsp. aureus str. Newman after 16 hrs by resazurin dye based assay; type: functional
Method in brief: (§1)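 Overnight cultures (16 h, 37 °C) were diluted 1000-fold, grown to OD600 0.4, then diluted 1000-fold again. Cells were exposed to serially diluted compound from a top final concentration of 256 or 32 μg/mL, against a 1% DMSO or water control. Plates were incubated 16 h at 37 °C, read at OD600 normalised to control, then given resazurin for 3 h. The MIC was the lowest concentration inhibiting growth.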

[4] = test system: Escherichia coli; assay: Antimicrobial activity against tolC deficient Escherichia coli JW5503 after 16 hrs by resazurin dye based assay; type: functional; settings: JW5503, 16 h; method in brief: as §1
[5] = test system: Escherichia coli; assay: Antimicrobial activity against Escherichia coli BL21(DE3) after 16 hrs by resazurin dye based assay; type: functional; method in brief: as §1
[6] = test system: Escherichia coli; assay: Antimicrobial activity against Escherichia coli harboring imp mutant; type: functional
[7] = test system: Staphylococcus aureus; assay: Antimicrobial activity against Staphylococcus aureus infected in mouse; type: functional

## CO[C@H]1[C@H](O[C@H]([C@H]2O[C@@H](n3ccc(=O)[nH]c3=O)[C@H](O)[C@@H]2O)[C@H](NCCCNC(=O)[C@@H](NC(=O)[C@@H](NC(=O)N[C@H](C(=O)O)C(C)C)[C@@H]2CCNC(=N)N2)[C@@H](OC(=O)CCCCCCCCCCC(C)C)C(C)C)C(=O)O)O[C@H](CN)[C@H]1O
[1]
  IC50: 0.0221 nM
[2]
  IC50: 0.32 nM
[3]
  MIC: 6 µg/mL (≈ 5.19 µM)
[4]
  MIC: 2 µg/mL (≈ 1.73 µM)
[5]
  MIC: 32 µg/mL (≈ 27.7 µM)

## CO[C@H]1[C@H](O[C@H]([C@H]2O[C@@H](n3ccc(=O)[nH]c3=O)[C@H](O)[C@@H]2O)[C@H](NCCCNC(=O)[C@@H](NC(=O)[C@@H](NC(=O)N[C@H](C(=O)O)C(C)C)[C@@H]2CCNC(=N)N2)[C@@H](OC(=O)CCCCCCCCCCCCC(C)C)C(C)C)C(=O)O)O[C@H](CN)[C@H]1O
[1]
  IC50: 0.004 nM
[3]
  MIC: 2 µg/mL (≈ 1.69 µM)
[4]
  MIC: 4 µg/mL (≈ 3.38 µM)
[5]
  MIC: 64 µg/mL (≈ 54 µM)

## CO[C@H]1[C@H](O[C@H]([C@H]2O[C@@H](n3ccc(=O)[nH]c3=O)[C@H](O)[C@@H]2O)[C@H](NCCCNC(=O)[C@@H](NC(=O)[C@@H](NC(=O)N[C@H](C(=O)O)C(C)C)[C@@H]2CCNC(=N)N2)[C@@H](O)C(C)C)C(=O)O)O[C@H](CNC(C)=O)[C@H]1O
[1]
  IC50: 0.093 nM
[2]
  IC50: 1.8 nM
[3]
  MIC: > 32 µg/mL
[4]
  MIC: 16 µg/mL (≈ 16.2 µM)
[5]
  MIC: 256 µg/mL (≈ 259 µM)

## CO[C@H]1[C@H](O[C@H]([C@H]2O[C@@H](n3ccc(=O)[nH]c3=O)[C@H](O)[C@@H]2O)[C@H](NCCCNC(=O)[C@@H](NC(=O)[C@@H](NC(=O)N[C@H](C(=O)O)C(C)C)[C@@H]2CCNC(=N)N2)[C@@H](O)C(C)C)C(=O)O)O[C@H](CN)[C@H]1O
[1]
  IC50: 0.0157 nM
[2]
  IC50: 0.35 nM
[3]
  MIC: > 32 µg/mL
[4]
  MIC: 1 µg/mL (≈ 1.06 µM)
[5]
  MIC: 8 µg/mL (≈ 8.46 µM)

## CO[C@H]1[C@H](O[C@H]([C@H]2O[C@@H](n3ccc(=O)[nH]c3=O)[C@H](O)[C@@H]2O)[C@H](NCCCNC(=O)[C@@H](NC(=O)[C@@H](NC(=O)N[C@H](C(=O)O)C(C)C)[C@@H]2CCNC(=N)N2)[C@@H](OC(=O)CCCCCCCCCCCCN(O)C(=N)N)C(C)C)C(=O)O)O[C@H](CN)[C@H]1O
[6]
  MIC: < 0.03 µg/mL
[7]
  ED50: 1.1 mg/kg

— ChEMBL document CHEMBL4251710, “Antibacterial Muraymycins from Mutant Strains of Streptomyces sp. NRRL 30471” (J Nat Prod, 2018)
